In PMC11112715 (ACS Omega, 2024):
Like-named read-outs stand apart in the source and are kept apart here. Blank lines part the entries; values can stand above or below the compound they belong to.

Columns and labels:
[1] = test system: SCC-9 cells (human tongue oral squamous cell carcinoma); assay: MTT cell viability assay in SCC-9 cells; format: cell-based; conditions: for IC50: read-out: IC50 SSC9 oral squamous cell carcinoma; for Selectivity index (S.I.): IC50 in NIH3T3 / IC50 in SCC-9
How it was run: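 SCC-9 tongue OSCC cells from ATCC, grown in 1:1 DMEM/F12 with 10% FBS and 400 ng/mL hydrocortisone, 37 °C, 5% CO2. Plated at 5 × 10³ cells/well in triplicate, 48 h with graded test compound doses against matched DMSO (100% viability). MTT for 4 h, formazan in methanol/DMSO 1:1, absorbance 560 nm minus 670 nm. S.I. = IC50 NIH3T3 / IC50 SCC-9.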

SCC-9 cells = assay: Cell cycle progression and cell death, propidium iodide flow cytometry; format: cell-based, human; conditions: 48 h, compared to negative control
[2] = test system: NIH3T3 mouse fibroblast cells; assay: MTT cell viability assay in NIH3T3 normal fibroblasts; format: cell-based; conditions: read-out: IC50 NIH3T3 normal mouse fibroblasts
How it was run: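 NIH3T3 fibroblasts from ATCC, kept in DMEM with 10% FBS at 37 °C, 5% CO2. Seeded at 5 × 10³ cells/well in triplicate and exposed to a range of test compound concentrations for 48 h; DMSO diluted in medium at matching levels set 100% viability. MTT in medium for 4 h, formazan dissolved in 1:1 methanol/DMSO, A560 read minus 670 nm background.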

IC50 ([1]; Homo sapiens, SCC-9, 48 h): 49 µM
Compound: Cc1cc(C)c([Se]C#CCOC2=CC(=O)c3ccccc3C2=O)c(C)c1 [Compound 9h, 2-((3-(Mesitylselanyl)prop-2-yn-1-yl)oxy)naphthalene-1,4-dione]

Compound: Cc1ccc([Te]C#CCOC2=CC(=O)c3ccccc3C2=O)cc1 [Compound 10b, 2-((3-(p-Tolyltellanyl)prop-2-yn-1-yl)oxy)naphthalene-1,4-dione]
IC50 ([1]; Homo sapiens, SCC-9, 48 h): 4 µM | Selectivity index (S.I.) [1]: 0.57 | Effect on DNA fragmentation (SCC-9 cells): increased DNA fragmentation | Effect on cells in G2/M phases (SCC-9 cells): no apparent alteration in the percentage of cells in the G2/M phases | Effect on proportion of cells in G0/G1 phase (SCC-9 cells): significantly decreased the proportion of cells in the G0/G1 phase | IC50 ([2]; Mus musculus, NIH3T3, 48 h): 2.27 µM

IC50 ([1]; Homo sapiens, SCC-9, 48 h): 62.3 µM
Compound: C#CCOC1=C(Sc2ccccc2)C(=O)c2ccccc2C1=O [Compound 11, 2-(Phenylthio)-3-(prop-2-yn-1-yloxy)naphthalene-1,4-dione]

Compound: O=C1C=C(OCC#C[Se]c2ccc(F)cc2)C(=O)c2ccccc21 [Compound 9d, 2-((3-((4-Fluorophenyl)selanyl)prop-2-yn-1-yl)oxy)naphthalene-1,4-dione]
IC50 ([1]; Homo sapiens, SCC-9, 48 h): 23.5 µM | Selectivity index (S.I.) [1]: 1.03 | IC50 ([2]; Mus musculus, NIH3T3, 48 h): 24.2 µM

Compound: Cc1ccc([Se]C#CCOC2=CC(=O)c3ccccc3C2=O)cc1 [Compound 9b, 2-((3-(p-Tolylselanyl)prop-2-yn-1-yl)oxy)naphthalene-1,4-dione]
IC50 ([1]; Homo sapiens, SCC-9, 48 h): 17.1 µM | Selectivity index (S.I.) [1]: 0.52 | IC50 ([2]; Mus musculus, NIH3T3, 48 h): 8.93 µM

Compound: O=C1C=C(OCC#C[Se]c2ccccc2)C(=O)c2ccccc21 [Compound 9a, 2-((3-(Phenylselanyl)prop-2-yn-1-yl)oxy)naphthalene-1,4-dione]
IC50 ([1]; Homo sapiens, SCC-9, 48 h): 31.9 µM | Selectivity index (S.I.) [1]: 2.62 | IC50 ([2]; Mus musculus, NIH3T3, 48 h): 83.6 µM

Compound: O=C1C=C(OCC#C[Te]c2ccc(Cl)cc2)C(=O)c2ccccc21 [Compound 10c, 2-((3-((4-Chlorophenyl)tellanyl)prop-2-yn-1-yl)oxy)naphthalene-1,4-dione]
IC50 ([1]; Homo sapiens, SCC-9, 48 h): 2.89 µM | Selectivity index (S.I.) [1]: 1.70 | Effect on DNA fragmentation (SCC-9 cells): increased DNA fragmentation | Effect on cells in G2/M phases (SCC-9 cells): marked reduction of cells in the G2/M phases | IC50 ([2]; Mus musculus, NIH3T3, 48 h): 4.9 µM

Compound: COc1ccc([Se]C#CCOC2=CC(=O)c3ccccc3C2=O)cc1 [Compound 9c, 2-((3-((4-Methoxyphenyl)selanyl)prop-2-yn-1-yl)oxy)naphthalene-1,4-dione]
IC50 ([1]; Homo sapiens, SCC-9, 48 h): 24.8 µM | Selectivity index (S.I.) [1]: 1.10 | Effect on proportion of cells in G0/G1 phase (SCC-9 cells): increased numbers of cells in the G0/G1 phase | IC50 ([2]; Mus musculus, NIH3T3, 48 h): 27.2 µM

IC50 ([1]; Homo sapiens, SCC-9, 48 h): 31.7 µM
Compound: O=C1C=C(OCC#C[Se]c2ccc(C(F)(F)F)cc2)C(=O)c2ccccc21 [Compound 9f, 2-((3-((4-(Trifluoromethyl)phenyl)selanyl)prop-2-yn-1-yl)oxy)naphthalene-1,4-dione]
Selectivity index (S.I.) [1]: 1.78 | Effect on DNA fragmentation (SCC-9 cells): increased DNA fragmentation | Effect on cells in G2/M phases (SCC-9 cells): marked reduction of cells in the G2/M phases | Effect on proportion of cells in G0/G1 phase (SCC-9 cells): increased numbers of cells in the G0/G1 phase | IC50 ([2]; Mus musculus, NIH3T3, 48 h): 56.5 µM

Compound: O=C1C=C(OCC#C[Te]c2ccccc2)C(=O)c2ccccc21 [Compound 10a, 2-((3-(Phenyltellanyl)prop-2-yn-1-yl)oxy)naphthalene-1,4-dione]
IC50 ([1]; Homo sapiens, SCC-9, 48 h): 1.65 µM | Selectivity index (S.I.) [1]: 3.53 | Effect on DNA fragmentation (SCC-9 cells): increased DNA fragmentation | Effect on cells in G2/M phases (SCC-9 cells): no apparent alteration in the percentage of cells in the G2/M phases | Effect on proportion of cells in G0/G1 phase (SCC-9 cells): significantly decreased the proportion of cells in the G0/G1 phase | IC50 ([2]; Mus musculus, NIH3T3, 48 h): 5.83 µM

IC50 ([1]; Homo sapiens, SCC-9, 48 h): 68.2 µM
Compound: O=C1C=C(OCC#C[Se]c2ccc3ccccc3c2)C(=O)c2ccccc21 [Compound 9g, 2-((3-(Naphthalen-2-ylselanyl)prop-2-yn-1-yl)oxy)naphthalene-1,4-Dione]

Compound: N.N.O=C([O-])C1(C(=O)[O-])CCC1.[Pt+2] [carboplatin, reference compound]
Selectivity index (S.I.) [1]: 0.27 | IC50 ([1]; MTT, 48 h treatment): 572 µM | IC50 ([2]; MTT, 48 h treatment): 156 µM

Compound: O=C1C=C(OCC#C[Se]c2ccc(Cl)cc2)C(=O)c2ccccc21 [Compound 9e, 2-((3-((4-Chlorophenyl)selanyl)prop-2-yn-1-yl)oxy)naphthalene-1,4-dione]
IC50 ([1]; Homo sapiens, SCC-9, 48 h): 65.4 µM

IC50 ([1]; Homo sapiens, SCC-9, 48 h): 2.71 µM
Compound: COc1cccc2c1C(=O)c1c(O)c3c(c(O)c1C2=O)C[C@@](O)(C(=O)CO)C[C@@H]3O[C@H]1C[C@H](N)[C@H](O)[C@H](C)O1 [doxorubicin, reference compound]
Selectivity index (S.I.) [1]: 0.61 | IC50 ([2]; Mus musculus, NIH3T3, 48 h): 1.66 µM

Compound: CCCC[Se]C#CCOC1=CC(=O)c2ccccc2C1=O [Compound 9i, 2-((3-(Butylselanyl)prop-2-yn-1-yl)oxy)naphthalene-1,4-dione]
IC50 ([1]; Homo sapiens, SCC-9, 48 h): 37.4 µM
